The structures appear in SMILES notation.

Data set [1] is described as follows: Stability of compound in phosphate buffered saline containing 5% DMSO assessed as compound remaining at 0.01 mg/ml at pH 7.4 measured after 1 day by HPLC analysis. Format: physicochemical. As to conditions: read-out: Stability. An outline of the steps:
(§1)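 Incubation at 37 °C in phosphate buffered saline, pH 7.4, containing 5% DMSO. Aqueous stability was followed over time.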

Data set [2] can be described thus: Stability of compound in phosphate buffered saline containing 5% DMSO at 0.01 mg/ml at pH 7.4 by HPLC analysis. Format: physicochemical. As to conditions: buffer. The procedure, abridged:
as §1

Data set [3] deals with T1, Oxygen-insensitive NAD(P)H nitroreductase (Escherichia coli K-12, UniProt P38489).
T1 sequence (P38489 whole entry): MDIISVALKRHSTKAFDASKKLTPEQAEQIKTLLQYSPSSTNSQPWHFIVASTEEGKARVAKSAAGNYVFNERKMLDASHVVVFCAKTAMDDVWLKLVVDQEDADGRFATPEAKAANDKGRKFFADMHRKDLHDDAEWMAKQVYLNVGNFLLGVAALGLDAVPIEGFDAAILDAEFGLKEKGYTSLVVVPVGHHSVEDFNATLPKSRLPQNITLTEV
Description: Prodrug conversion in PBS containing 5% DMSO assessed as Escherichia coli nitroreductase-mediated activation by measuring increased consumption of prodrug at 0.01 mg/ml at pH 7.4 in presence of […] by HPLC analysis. As to conditions: isolated protein. An outline of the steps:
(§2)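 Nitroreductase from E. coli (2 units/mL) with NADPH (1 mg/mL) in PBS, pH 7.4, containing 5% DMSO. The reaction was monitored by HPLC.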

For data set [4], the target named is T1, Oxygen-insensitive NAD(P)H nitroreductase. Description: Prodrug conversion in PBS containing 5% DMSO assessed as Escherichia coli nitroreductase-mediated activation by measuring reduced amine intermediate metabolite formation at 0.01 mg/ml at pH 7.4 in presence of […] by HPLC analysis. It counts as ADME. As to conditions: isolated protein. The procedure, abridged:
as §2

Data set [5] shares this target. The data set is described as follows: Prodrug conversion in PBS containing 5% DMSO assessed as Escherichia coli nitroreductase-mediated activation by measuring release of ethyl (6R)-6-[(2-chloro-4-fluorophenyl)sulfamoyl]cyclohexene-1-carboxylate parent drug at 0.01 mg/ml at pH 7.4 in presence of […] by HPLC analysis. The note with it: isolated protein. An outline of the steps: as §2

The target of data set [6] is T2, Toll-like receptor 4 (Homo sapiens, UniProt O00206). Description: Inhibition of human TLR4 expressed in HEK-Blue cells assessed as decrease in LPS-induced TLR4 response incubated for 1 hr followed by LPS stimulation and further incubated for 22 hrs by cell based reporter assay. In general terms: Reporter assays use an easily measured gene product as a stand-in for the process of interest.
T2 sequence (O00206 whole entry): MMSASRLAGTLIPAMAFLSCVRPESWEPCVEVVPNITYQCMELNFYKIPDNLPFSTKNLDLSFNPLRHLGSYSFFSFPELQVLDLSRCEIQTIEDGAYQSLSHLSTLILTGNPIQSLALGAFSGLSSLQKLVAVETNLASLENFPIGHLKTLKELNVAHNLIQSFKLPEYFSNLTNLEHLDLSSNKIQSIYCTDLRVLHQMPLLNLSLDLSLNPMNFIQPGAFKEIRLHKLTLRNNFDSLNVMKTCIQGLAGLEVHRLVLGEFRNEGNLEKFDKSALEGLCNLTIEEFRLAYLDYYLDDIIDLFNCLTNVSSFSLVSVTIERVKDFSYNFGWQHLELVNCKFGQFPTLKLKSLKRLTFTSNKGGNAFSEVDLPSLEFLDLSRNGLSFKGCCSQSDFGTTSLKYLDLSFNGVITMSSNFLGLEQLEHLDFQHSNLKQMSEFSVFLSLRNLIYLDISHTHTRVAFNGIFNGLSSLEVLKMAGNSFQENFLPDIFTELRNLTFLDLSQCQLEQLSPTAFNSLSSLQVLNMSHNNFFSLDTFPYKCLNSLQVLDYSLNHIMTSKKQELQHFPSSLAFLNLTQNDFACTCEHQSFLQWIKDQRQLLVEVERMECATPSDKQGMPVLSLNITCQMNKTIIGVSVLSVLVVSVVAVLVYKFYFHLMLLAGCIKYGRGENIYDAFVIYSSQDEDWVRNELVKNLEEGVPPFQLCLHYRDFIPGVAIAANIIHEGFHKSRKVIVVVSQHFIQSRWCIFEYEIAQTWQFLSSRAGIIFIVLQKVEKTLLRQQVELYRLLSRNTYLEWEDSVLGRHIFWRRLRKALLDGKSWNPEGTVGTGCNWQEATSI

For data set [7], the target named is T2, Toll-like receptor 4. The data set is described as follows: Inhibition of human TLR4 expressed in HEK-Blue cells assessed as decrease in LPS-induced TLR4 response at 15 uM incubated for 1 hr followed by LPS stimulation and further incubated for 22 hrs by cell based reporter assay. An outline of the steps: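 HEK TLR4 reporter cells exposed to compound across a concentration range, then stimulated with LPS. Read-out is optical density at 650 nm. Complete suppression was defined as the OD650 of cells given racemic reference inhibitor at 15 μM. IC50 values were derived from the concentration-response data.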

In the case of `C#CCOC(=O)N(c1ccc(F)cc1Cl)S(=O)(=O)C1CCCC=C1C(=O)OCC` (racemic), the remaining at 24 h, 0.01 mg/ml in data set [1] came out at 25%. In addition, the Stability result in data set [2] is reported as “Unstable”.
Take `CCOC(=O)C1=CCCCC1S(=O)(=O)N(C(=O)OCc1ccc([N+](=O)[O-])cc1)c1ccc(F)cc1Cl` (racemic): the remaining at 24 h, 0.01 mg/ml in data set [1] was 85%. In addition, the Drug metabolism entry in data set [3] is “Metabolite_Detected”; in data set [4], “Metabolite_Notdetected”; in data set [5], “Metabolite_Detected”. In addition, the Stability entry in data set [2] was “Unstable”.
As to `CCOC(=O)C1=CCCCC1S(=O)(=O)N(Cc1ccc([N+](=O)[O-])cc1)c1ccc(F)cc1Cl` (racemic), the Drug metabolism result in data set [3], in data set [4] and in data set [5] was “Metabolite_Detected” each time. In addition, the Stability entry in data set [2] was “Stable”.
As for `C#CCN(c1ccc(F)cc1Cl)S(=O)(=O)C1CCCC=C1C(=O)OCC` (racemic), the Stability entry in data set [2] was “Stable”.
For the compound `CCOC(=O)C1=CCCCC1S(=O)(=O)Nc1ccc(F)cc1Cl` (racemic), the half-maximal inhibitory concentration (IC50) at Toll-like receptor 4 [6] worked out at 40 nM. In addition, the inhibition at Toll-like receptor 4 [7] is 100%.

As usually defined, the IC50 is the point on the concentration scale where inhibition reaches its midpoint. By inhibition is commonly meant the percentage by which the read-out fell short of the control.

The record behind these values is ChEMBL document CHEMBL4373749, “Design and Catalyzed Activation of Tak-242 Prodrugs for Localized Inhibition of TLR4-Induced Inflammation” (ACS Med Chem Lett, 2020).
